Experiments:
Type in all cases: functional, cell-based
[1] = tested on: MDA-MB-435; assay: Cytotoxicity in human MDA-MB-435 cells assessed as reduction in cell viability incubated for 72 hrs by cell-titer-96 aqueous one solution cell proliferation assay; conditions: MDA-MB-435, 72 h
How it was run: (§1)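 Cells were seeded and cultured overnight at 37 °C in 5% CO2, then exposed to sample, paclitaxel (positive control) or DMSO vehicle for 72 h. Viability was read by CellTiter 96 AQueous One Solution (MTS) assay, and IC50 was calculated relative to the vehicle control.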

[2] = tested on: MDA-MB-231; assay: Cytotoxicity in human MDA-MB-231 cells assessed as reduction in cell viability incubated for 72 hrs by cell-titer-96 aqueous one solution cell proliferation assay; conditions: MDA-MB-231, 72 h; how it was run: as §1
[3] = tested on: OVCAR-3; assay: Cytotoxicity in human OVCAR3 cells assessed as reduction in cell viability incubated for 72 hrs by cell-titer-96 aqueous one solution cell proliferation assay; conditions: OVCAR-3, 72 h; how it was run: as §1

Compound | IC50 [1] | IC50 [2] | IC50 [3]
CCCC[C@H]1CCCC[C@H](C)[C@@H](OC(C)=O)c2cc(O)c(c(O)c2)[C@@H](CCCC)CCCC[C@H](C)[C@@H](OC(C)=O)c2cc(O)c1c(O)c2 | 12000 nM | 13000 nM | 10 µM
C[C@H]1CCCC[C@H](CCCC(Cl)Cl)c2c(O)cc(cc2O)[C@H](OC(N)=O)[C@@H](C)CCCC[C@H](CCCC(Cl)Cl)c2c(O)cc(cc2O)[C@@H]1OC(N)=O | 2400 nM | 1000 nM | 4.3 µM
C[C@@H]1CCCCC[C@H](CCCCO)c2c(O)cc(cc2O)[C@H](C)CCCCC[C@H](CCCCO)c2c(O)cc1cc2O | 900 nM | 1000 nM | 2 µM
C[C@H]1CCCC[C@H](CCCC(Cl)Cl)c2c(O)cc(cc2O)[C@H](OC(N)=O)[C@@H](C)CCCC[C@H](CCCC(Cl)Cl)c2c(O)cc(cc2O)[C@@H]1O | 3200 nM | 1200 nM | 4.2 µM
CCCC[C@H]1CCCCC[C@@H](C)c2cc(O)c(c(O)c2)[C@@H](CCCCO)CCCCC[C@@H](C)c2cc(O)c1c(O)c2 | 1600 nM | 1400 nM | 1.4 µM
CCCC[C@H]1CCCCC[C@@H](C)c2cc(O)c(c(O)c2)[C@@H](CCCC)CCCCC[C@@H](C)c2cc(O)c1c(O)c2 | 9800 nM | 6200 nM | 5.1 µM
